Where a chain is given by its changes, count along the chain named. In names and notes the source's numbering stands. Several values for one entry are separate records, joined by “and”; a condition that tells them apart may be missing. Identical values can stand only once. No end group written: not given here.
Assays:
G9a [1] = assay: In vitro automethylation assay of G9a; type: biochemical, murine; settings: 100 fold excess cold AdoMet with tritiated AdoMet; Figure 2B lanes 2 versus 3
Procedure, shortened: (§1)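 Automethylation: recombinant murine G9a (full-length or MBP-fused construct lacking the N-terminal 633 aa) incubated with S-adenosyl-L-[methyl-³H]methionine, either alone or, for H3 signal, with recombinant histone H3. Parallel reactions contained excess unlabelled AdoMet as competitor. Reactions run at 25°C for 1 h with 7 µM tritiated AdoMet, resolved on 4–20% SDS-PAGE, Coomassie-stained and fluorographed on film.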

H3 = assay: In vitro methylation of histone H3; type: biochemical; settings: 100 fold excess cold AdoMet with tritiated AdoMet; Figure 2B lanes 4 versus 5
Procedure, shortened: as §1

G9afl [2] = target: T1, G9afl (Mus musculus, UniProt Q9Z148); assay: Steady-state kinetics of G9afl on peptides representing ARKT/S motifs; type: biochemical, murine; settings: peptide substrate, enzyme G9afl; for Km / kcat (turnover number): 25°C, pH 9.0, duplicate
T1 sequence (Q9Z148 1-1263): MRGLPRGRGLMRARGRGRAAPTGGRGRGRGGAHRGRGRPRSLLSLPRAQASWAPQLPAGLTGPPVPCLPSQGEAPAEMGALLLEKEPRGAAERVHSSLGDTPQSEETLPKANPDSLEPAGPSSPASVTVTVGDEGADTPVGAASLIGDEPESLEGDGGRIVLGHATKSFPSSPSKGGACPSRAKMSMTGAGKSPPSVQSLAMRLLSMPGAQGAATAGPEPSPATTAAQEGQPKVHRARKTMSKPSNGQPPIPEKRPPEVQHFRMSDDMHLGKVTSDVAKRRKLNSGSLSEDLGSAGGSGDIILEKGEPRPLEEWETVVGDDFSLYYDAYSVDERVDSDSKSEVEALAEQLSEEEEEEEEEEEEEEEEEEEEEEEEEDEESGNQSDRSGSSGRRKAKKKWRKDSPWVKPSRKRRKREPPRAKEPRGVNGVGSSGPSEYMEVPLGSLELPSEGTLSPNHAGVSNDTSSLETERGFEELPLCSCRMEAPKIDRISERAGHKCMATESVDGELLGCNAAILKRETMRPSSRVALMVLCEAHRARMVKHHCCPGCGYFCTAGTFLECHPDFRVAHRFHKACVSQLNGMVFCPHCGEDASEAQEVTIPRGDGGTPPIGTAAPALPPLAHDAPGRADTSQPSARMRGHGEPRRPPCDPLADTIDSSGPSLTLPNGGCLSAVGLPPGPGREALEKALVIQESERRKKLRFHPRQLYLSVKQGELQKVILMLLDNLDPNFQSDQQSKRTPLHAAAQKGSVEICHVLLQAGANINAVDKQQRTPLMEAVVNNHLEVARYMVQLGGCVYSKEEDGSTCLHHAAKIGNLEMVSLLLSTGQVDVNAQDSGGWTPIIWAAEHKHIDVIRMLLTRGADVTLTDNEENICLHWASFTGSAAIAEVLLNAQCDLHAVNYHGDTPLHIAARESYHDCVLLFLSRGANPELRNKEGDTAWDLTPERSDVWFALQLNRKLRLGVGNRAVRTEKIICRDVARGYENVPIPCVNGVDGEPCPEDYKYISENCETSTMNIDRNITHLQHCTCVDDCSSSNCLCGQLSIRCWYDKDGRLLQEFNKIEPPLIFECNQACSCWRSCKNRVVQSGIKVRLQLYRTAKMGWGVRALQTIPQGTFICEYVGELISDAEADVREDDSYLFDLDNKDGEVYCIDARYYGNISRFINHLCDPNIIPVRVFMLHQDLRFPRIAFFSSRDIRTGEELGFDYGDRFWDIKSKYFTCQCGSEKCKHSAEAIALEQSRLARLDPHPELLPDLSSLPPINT

G9afl [3] = target: T1, G9afl; assay: Methylation of modified H3 peptide substrates by wild-type G9a; type: biochemical, murine; settings: 25 nM G9afl; Figure 4B
G9amut = assay: Methylation of modified H3 peptide substrates by G9amut; type: biochemical, murine; settings: 25 nM G9amut; Figure 4B
full-length G9a = assay: In vitro methylation of GST-G9a fusion fragments by G9afl; type: biochemical, murine; settings: for methylation / radioactive incorporation of GST fusion fragment: fluorography and radioactive incorporation of each band, Figure 2D; for methylation of GST fusion by G9afl: tritiated AdoMet, fluorography, Figure 2C
G9a [4] = assay: Methyltransferase assay with peptide spanning amino acids 160–175 of G9a; type: biochemical, murine; settings: even after 1 h of incubation; Supplementary Figure 1
Wt-H3 = assay: Steady-state kinetics of G9a enzymes with Wt-H3 peptide; type: biochemical; settings: GST fusion enzymes with Wt-H3, steady-state conditions; Supplementary Figure 2
HP1α = assay: Immunofluorescence co-localization with HP1α in COS-7 cells; type: cell-based; settings: 48 h after transfection, Figure 6

`C[S+](CC[C@H](N)C(=O)[O-])C[C@H]1O[C@@H](n2cnc3c(N)ncnc32)[C@H](O)[C@@H]1O` (stereo partly drawn) [cold AdoMet, S-adenosyl-L-methionine] was tested, and the “autoradiography signal for G9a” value (G9a [1]) was “not apparent” and the “autoradiography signal for H3” value (H3) was “not apparent”.

With CADVKVHRARKTMPKSV [EuHMT] the kcat/Km (G9afl [2]) was 172 10^6 × M^−1 h^−1, the Km (G9afl [2]) was 500 ± 50 nM and the “kcat (turnover number)” value (G9afl [2]) was 86 h⁻¹ and 86 ± 2 h⁻¹.

CARTKQTARKS(p)TGG [H3S10p] was tested, and the “effect of phosphorylated peptide on enzyme” value (shortened to “effect”) (G9afl [3]) was “inhibited both enzymes” and the “effect” value (G9amut) was “inhibited both enzymes”.

With CARTKQTARKST(p)GG [H3T11p] the “effect” value (G9afl [3]) was “inhibited both enzymes” and the “effect” value (G9amut) was “inhibited both enzymes”.

CGQPKVHRARKTMPKSV [G9a] was tested, and the “kcat (turnover number)” value (G9afl [2]) was 66 h⁻¹.

CPQKKVFKARKTMRVSD [mAM] was tested, and the kcat/Km (G9afl [2]) was 140 10^6 × M^−1 h^−1, the Km (G9afl [2]) was 700 ± 50 nM and the “kcat (turnover number)” value (G9afl [2]) was 98 h⁻¹ and 98 ± 4 h⁻¹.

“GST-G9a (210–246/K243A) (AQGAATAGPEPSPATTAAQEGQPKVHRARKTMSAPSN; also: GST fusion; UniProt Q9Z148 210-246, looked up, variant K243A)” was tested, and the “methylation / radioactive incorporation of GST fusion fragment” value (full-length G9a) was “decrease in K239 methylation”.

For “GST-G9a (210–264/K239A) (AQGAATAGPEPSPATTAAQEGQPKVHRARATMSKPSNGQPPIPEKRPPEVQHFRM; also: GST fusion; UniProt Q9Z148 210-264, looked up, variant K239A)”, the “methylation / radioactive incorporation of GST fusion fragment” value (full-length G9a) was “impaired”.

In the case of IVLGHATKSFPSSPSK [G9aK167], the “methyl group incorporation to the peptide” value (G9a [4]) is reported as “did not observe methyl group incorporation to the peptide”.

B1: 1–117: GST fusion containing 1–117 amino acids of G9a (protein, UniProt Q9Z148 1-117, looked up, fragment)
chain: MRGLPRGRGLMRARGRGRAAPTGGRGRGRGGAHRGRGRPRSLLSLPRAQASWAPQLPAGLTGPPVPCLPSQGEAPAEMGALLLEKEPRGAAERVHSSLGDTPQSEETLPKANPDSLE
modifications: GST fusion
For B1, the “methylation of GST fusion by G9afl” value (full-length G9a) was “did not methylate”.

B2: 264–633: GST fusion containing 264–633 amino acids of G9a (protein, UniProt Q9Z148 264-633, looked up, fragment)
chain: MSDDMHLGKVTSDVAKRRKLNSGSLSEDLGSAGGSGDIILEKGEPRPLEEWETVVGDDFSLYYDAYSVDERVDSDSKSEVEALAEQLSEEEEEEEEEEEEEEEEEEEEEEEEEDEESGNQSDRSGSSGRRKAKKKWRKDSPWVKPSRKRRKREPPRAKEPRGVNGVGSSGPSEYMEVPLGSLELPSEGTLSPNHAGVSNDTSSLETERGFEELPLCSCRMEAPKIDRISERAGHKCMATESVDGELLGCNAAILKRETMRPSSRVALMVLCEAHRARMVKHHCCPGCGYFCTAGTFLECHPDFRVAHRFHKACVSQLNGMVFCPHCGEDASEAQEVTIPRGDGGTPPIGTAAPALPPLAHDAPGRADTSQ
modifications: GST fusion
For B2, the “methylation of GST fusion by G9afl” value (full-length G9a) was “did not methylate”.

B3: GST-G9afl (K167A) (protein, UniProt Q9Z148 1-1263, looked up, variant K167A)
chain: T1 sequence (Q9Z148 1-1263) with K167A
modifications: full-length GST fusion
With B3 the kcat (Wt-H3) was 66 h⁻¹.

B4: GFP-G9amut (protein, UniProt Q9Z148 1-1263, looked up, variant K233A K239A K243A)
chain: T1 sequence (Q9Z148 1-1263) with K233A, K239A, K243A
modifications: full-length GFP fusion
In the case of B4, the “co-localization with HP1α” value (HP1α) is reported as “did not co-localize with HP1α”.

— publication PMC2175347 (Nucleic Acids Research, 2007)
